# Measurements from ChEMBL document CHEMBL1255284, “Aspergillus section Fumigati: antifungal susceptibility patterns and sequence-based identification” (2008).
# How the values were obtained:
# Aspergillus lentulus [1] = experiment: Antimicrobial activity against Aspergillus lentulus isolate CNM-CM-1290 obtained from sputum of patient after 48 hrs by broth microdilution method; format: functional; conditions: isolate CNM-CM-1290, 48 h
# Procedure, shortened: (§1)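 CLSI M38-A broth microdilution with modifications: RPMI 1640 with L-glutamine, 2% glucose, buffered to pH 7 with 0.165 M MOPS. Inoculum of 1 × 10^5 to 5 × 10^5 CFU/ml from 3- to 5-day-old cultures. Incubated 35°C, 48 h, humid. Visual reading with a mirror. MIC is complete growth inhibition; echinocandin MEC is hyphal morphological alteration. Azoles 8 to 0.015 μg/ml; others 16 to 0.03 μg/ml.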
# Aspergillus lentulus [2] = experiment: Antimicrobial activity against Aspergillus lentulus isolate CNM-CM-3134 obtained from sputum of patient after 48 hrs by broth microdilution method; format: functional; conditions: isolate CNM-CM-3134, 48 h; procedure, shortened: as §1
# Aspergillus lentulus [3] = experiment: Antimicrobial activity against Aspergillus lentulus isolate CNM-CM-3364 obtained from bronchoalveolar lavage fluid of patient after 48 hrs by broth microdilution method; format: functional; conditions: isolate CNM-CM-3364, Lung; procedure, shortened: as §1
# Aspergillus lentulus [4] = experiment: Antimicrobial activity against Aspergillus lentulus isolate CNM-CM-3537 obtained from sputum of patient after 48 hrs by broth microdilution method; format: functional; conditions: isolate CNM-CM-3537, 48 h; procedure, shortened: as §1
# Aspergillus lentulus [5] = experiment: Antimicrobial activity against Aspergillus lentulus isolate CNM-CM-3538 obtained from sputum of patient after 48 hrs by broth microdilution method; format: functional; conditions: isolate CNM-CM-3538, 48 h; procedure, shortened: as §1
# Aspergillus lentulus [6] = experiment: Antimicrobial activity against Aspergillus lentulus isolate CNM-CM-3583 obtained from sputum of patient after 48 hrs by broth microdilution method; format: functional; conditions: isolate CNM-CM-3583, 48 h; procedure, shortened: as §1
# Aspergillus lentulus [7] = experiment: Antimicrobial activity against Aspergillus lentulus isolate CNM-CM-3599 obtained from sputum of patient after 48 hrs by broth microdilution method; format: functional; conditions: isolate CNM-CM-3599, 48 h; procedure, shortened: as §1
# Aspergillus lentulus [8] = experiment: Antimicrobial activity against Aspergillus lentulus isolate CNM-CM-4330 obtained from sputum of patient after 48 hrs by broth microdilution method; format: functional; conditions: isolate CNM-CM-4330, 48 h; procedure, shortened: as §1
# Aspergillus lentulus [9] = experiment: Antimicrobial activity against Aspergillus lentulus isolate CNM-CM-4370 obtained from sputum of patient after 48 hrs by broth microdilution method; format: functional; conditions: isolate CNM-CM-4370, 48 h; procedure, shortened: as §1
# Aspergillus lentulus [10] = experiment: Antimicrobial activity against Aspergillus lentulus isolate CNM-CM-4387 obtained from sputum of patient after 48 hrs by broth microdilution method; format: functional; conditions: isolate CNM-CM-4387, 48 h; procedure, shortened: as §1
# Aspergillus lentulus [11] = experiment: Antimicrobial activity against Aspergillus lentulus isolate CNM-CM-4415 obtained from sputum of patient after 48 hrs by broth microdilution method; format: functional; conditions: isolate CNM-CM-4415, 48 h; procedure, shortened: as §1
# Aspergillus lentulus [12] = experiment: Antimicrobial activity against Aspergillus lentulus isolate CNM-CM-4420 obtained from nail of patient after 48 hrs by broth microdilution method; format: functional; conditions: isolate CNM-CM-4420, 48 h; procedure, shortened: as §1
# Aspergillus lentulus [13] = experiment: Antimicrobial activity against Aspergillus lentulus isolate CNM-CM-4426 obtained from sputum of patient after 48 hrs by broth microdilution method; format: functional; conditions: isolate CNM-CM-4426, 48 h; procedure, shortened: as §1
# Aspergillus lentulus [14] = experiment: Antimicrobial activity against Aspergillus lentulus isolate CNM-CM-4428 obtained from skin of patient after 48 hrs by broth microdilution method; format: functional; conditions: isolate CNM-CM-4428, 48 h; procedure, shortened: as §1
# [15] = test system: Aspergillus fumisynnematus; experiment: Antimicrobial activity against Aspergillus fumisynnematus isolate CNM-CM-4063 obtained from bronchoalveolar aspirate of patient after 48 hrs by broth microdilution method; format: functional; conditions: isolate CNM-CM-4063, Lung; procedure, shortened: as §1
# Neosartorya hiratsukae [16] = experiment: Antimicrobial activity against Neosartorya hiratsukae isolate CNM-CM-3303 obtained from skin of patient after 48 hrs by broth microdilution method; format: functional; conditions: Aspergillus hiratsukae, isolate CNM-CM-3303, 48 h; procedure, shortened: as §1
# Neosartorya hiratsukae [17] = experiment: Antimicrobial activity against Neosartorya hiratsukae isolate CNM-CM-3305 obtained from skin of patient after 48 hrs by broth microdilution method; format: functional; conditions: Aspergillus hiratsukae, isolate CNM-CM-3305, 48 h; procedure, shortened: as §1
# Neosartorya hiratsukae [18] = experiment: Antimicrobial activity against Neosartorya hiratsukae isolate CNM-CM-3764 obtained from oropharyngeal exudate of patient after 48 hrs by broth microdilution method; format: functional; conditions: Aspergillus hiratsukae, isolate CNM-CM-3764, 48 h; procedure, shortened: as §1
# Neosartorya hiratsukae [19] = experiment: Antimicrobial activity against Neosartorya hiratsukae isolate CNM-CM-3740 obtained from oropharyngeal exudate of patient after 48 hrs by broth microdilution method; format: functional; conditions: Aspergillus hiratsukae, isolate CNM-CM-3740, 48 h; procedure, shortened: as §1
# Neosartorya hiratsukae [20] = experiment: Antimicrobial activity against Neosartorya hiratsukae isolate CNM-CM-4328 obtained from cornea of patient after 48 hrs by broth microdilution method; format: functional; conditions: Aspergillus hiratsukae, isolate CNM-CM-4328, Cornea; procedure, shortened: as §1
# [21] = test system: Neosartorya pseudofischeri; experiment: Antimicrobial activity against Neosartorya pseudofischeri isolate CNM-CM-3769 obtained from sputum of patient after 48 hrs by broth microdilution method; format: functional; conditions: Aspergillus thermomutatus
# Procedure, shortened: (§2)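 CLSI M38-A broth microdilution with modifications: RPMI 1640 with L-glutamine, MOPS-buffered to pH 7, plus 2% glucose. Inoculum 1 × 10^5 to 5 × 10^5 CFU/ml from 3–5-day cultures. Incubated at 35°C for 48 h, humid. Read visually with a mirror. MIC = complete growth inhibition; echinocandin MEC = altered hyphal morphology. QC strain A. fumigatus ATCC 2004305.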
# [22] = test system: Neosartorya pseudofischeri; experiment: Antimicrobial activity against Neosartorya pseudofischeri isolate CNM-CM-2270 obtained from sputum of patient after 48 hrs by broth microdilution method; format: functional; conditions: Aspergillus thermomutatus, isolate CNM-CM-2270, 48 h; procedure, shortened: as §2
# [23] = test system: Neosartorya pseudofischeri; experiment: Antimicrobial activity against Neosartorya pseudofischeri isolate CNM-CM-4060 obtained from sputum of patient after 48 hrs by broth microdilution method; format: functional; conditions: Aspergillus thermomutatus; procedure, shortened: as §2
# [24] = test system: Neosartorya pseudofischeri; experiment: Antimicrobial activity against Neosartorya pseudofischeri isolate CNM-CM-3914 obtained from nail of patient after 48 hrs by broth microdilution method; format: functional; conditions: Aspergillus thermomutatus, isolate CNM-CM-3914, 48 h; procedure, shortened: as §2
# Aspergillus viridinutans [25] = experiment: Antimicrobial activity against Aspergillus viridinutans isolate CNM-CM-3147 obtained from oropharyngeal exudate of patient after 48 hrs by broth microdilution method; format: functional; conditions: isolate CNM-CM-3147, 48 h; procedure, shortened: as §1
# Aspergillus viridinutans [26] = experiment: Antimicrobial activity against Aspergillus viridinutans isolate CNM-CM-4518 obtained from nail of patient after 48 hrs by broth microdilution method; format: functional; conditions: isolate CNM-CM-4518, 48 h; procedure, shortened: as §1
# Aspergillus fumigatus = experiment: Antimicrobial activity against Aspergillus fumigatus ATCC 2004305 after 48 hrs by broth microdilution method; format: functional; conditions: ATCC 2004305, 48 h
# [27] = test system: Aspergillus fumigatiaffinis; experiment: Antimicrobial activity against Aspergillus fumigatiaffinis isolate CNM-CM-2280 obtained from sputum of patient after 48 hrs by broth microdilution method; conditions: isolate CNM-CM-2280, 48 h
# [28] = test system: Aspergillus fumigatiaffinis; experiment: Antimicrobial activity against Aspergillus fumigatiaffinis isolate CNM-CM-3227 obtained from bronchoalveolar lavage fluid of patient after 48 hrs by broth microdilution method; conditions: isolate CNM-CM-3227, Lung
compound,measurement,setting,value
CC[C@@H]([C@H](C)O)n1ncn(-c2ccc(N3CCN(c4ccc(OC[C@@H]5CO[C@@](Cn6cncn6)(c6ccc(F)cc6F)C5)cc4)CC3)cc2)c1=O [POSACONAZOLE],MIC,Aspergillus lentulus [1],0.4 µg/mL
same,MIC,Aspergillus lentulus [2],0.56 µg/mL
same,MIC,Aspergillus lentulus [3],2 µg/mL
same,MIC,Aspergillus lentulus [4],0.28 µg/mL
same,MIC,Aspergillus lentulus [5],0.75 µg/mL
same,MIC,Aspergillus lentulus [6],0.25 µg/mL
same,MIC,Aspergillus lentulus [7],0.5 µg/mL
same,MIC,Aspergillus lentulus [8],0.12 µg/mL
same,MIC,Aspergillus lentulus [9],0.18 µg/mL
same,MIC,Aspergillus lentulus [10],0.25 µg/mL
same,MIC,Aspergillus lentulus [11],0.33 µg/mL
same,MIC,Aspergillus lentulus [12],0.33 µg/mL
same,MIC,Aspergillus lentulus [13],0.2 µg/mL
same,MIC,Aspergillus lentulus [14],0.62 µg/mL
same,MIC,[15],0.12 µg/mL
same,MIC,Neosartorya hiratsukae [16],0.06 µg/mL
same,MIC,Neosartorya hiratsukae [17],0.045 µg/mL
same,MIC,Neosartorya hiratsukae [18],0.16 µg/mL
same,MIC,Neosartorya hiratsukae [19],0.1 µg/mL
same,MIC,Neosartorya hiratsukae [20],0.09 µg/mL
same,MIC,[21],0.25 µg/mL
same,MIC,[22],0.31 µg/mL
same,MIC,[23],0.29 µg/mL
same,MIC,[24],0.5 µg/mL
same,MIC,Aspergillus viridinutans [25],0.41 µg/mL
same,MIC,Aspergillus viridinutans [26],0.25 µg/mL
same,MIC,Aspergillus fumigatus,0.03 µg/mL
same,MIC,[27],1.16 µg/mL
same,MIC,[28],0.625 µg/mL
C[C@@H](c1nc(-c2ccc(C#N)cc2)cs1)[C@](O)(Cn1cncn1)c1ccc(F)cc1F [RAVUCONAZOLE],MIC,Aspergillus lentulus [1],3.5 µg/mL
same,MIC,Aspergillus lentulus [2],6 µg/mL
same,MIC,Aspergillus lentulus [3],5.6 µg/mL
same,MIC,Aspergillus lentulus [4],3 µg/mL
same,MIC,Aspergillus lentulus [5],7 µg/mL
same,MIC,Aspergillus lentulus [6],2 µg/mL
same,MIC,Aspergillus lentulus [7],2 µg/mL
same,MIC,Aspergillus lentulus [8],1.5 µg/mL
same,MIC,Aspergillus lentulus [9],5.33 µg/mL
same,MIC,Aspergillus lentulus [10],3 µg/mL
same,MIC,Aspergillus lentulus [11],4.66 µg/mL
same,MIC,Aspergillus lentulus [12],4 µg/mL
same,MIC,Aspergillus lentulus [13],5.33 µg/mL
same,MIC,Aspergillus lentulus [14],5 µg/mL
same,MIC,[15],0.83 µg/mL
same,MIC,Neosartorya hiratsukae [16],0.375 µg/mL
same,MIC,Neosartorya hiratsukae [17],0.25 µg/mL
same,MIC,Neosartorya hiratsukae [18],1.33 µg/mL
same,MIC,Neosartorya hiratsukae [19],0.66 µg/mL
same,MIC,Neosartorya hiratsukae [20],0.5 µg/mL
same,MIC,[21],2 µg/mL
same,MIC,[22],3.5 µg/mL
same,MIC,[23],3.33 µg/mL
same,MIC,[24],4 µg/mL
same,MIC,Aspergillus viridinutans [25],5.66 µg/mL
same,MIC,Aspergillus viridinutans [26],4 µg/mL
same,MIC,Aspergillus fumigatus,0.25 µg/mL
same,MIC,[27],6 µg/mL
same,MIC,[28],5 µg/mL
CN(C/C=C/C#CC(C)(C)C)Cc1cccc2ccccc12 [TERBINAFINE],MIC,Aspergillus lentulus [1],1.33 µg/mL
same,MIC,Aspergillus lentulus [2],1.75 µg/mL
same,MIC,Aspergillus lentulus [3],0.5 µg/mL
same,MIC,Aspergillus lentulus [4],1 µg/mL
same,MIC,Aspergillus lentulus [5],1 µg/mL
same,MIC,Aspergillus lentulus [6],1.25 µg/mL
same,MIC,Aspergillus lentulus [7],1 µg/mL
same,MIC,Aspergillus lentulus [8],0.5 µg/mL
same,MIC,Aspergillus lentulus [9],0.5 µg/mL
same,MIC,Aspergillus lentulus [10],0.5 µg/mL
same,MIC,Aspergillus lentulus [11],0.5 µg/mL
same,MIC,Aspergillus lentulus [12],1 µg/mL
same,MIC,Aspergillus lentulus [13],0.83 µg/mL
same,MIC,Aspergillus lentulus [14],0.66 µg/mL
same,MIC,[15],1.66 µg/mL
same,MIC,Neosartorya hiratsukae [16],0.09 µg/mL
same,MIC,Neosartorya hiratsukae [17],0.06 µg/mL
same,MIC,Neosartorya hiratsukae [18],0.25 µg/mL
same,MIC,Neosartorya hiratsukae [19],0.2 µg/mL
same,MIC,Neosartorya hiratsukae [20],0.09 µg/mL
same,MIC,[21],1.33 µg/mL
same,MIC,[22],1 µg/mL
same,MIC,[23],0.5 µg/mL
same,MIC,[24],0.5 µg/mL
same,MIC,Aspergillus viridinutans [25],1.2 µg/mL
same,MIC,Aspergillus viridinutans [26],0.75 µg/mL
same,MIC,Aspergillus fumigatus,2 µg/mL
same,MIC,[27],1.66 µg/mL
same,MIC,[28],1.4 µg/mL
C[C@@H](c1ncncc1F)[C@](O)(Cn1cncn1)c1ccc(F)cc1F [VORICONAZOLE],MIC,Aspergillus lentulus [1],4.5 µg/mL
same,MIC,Aspergillus lentulus [2],6 µg/mL
same,MIC,Aspergillus lentulus [3],5.6 µg/mL
same,MIC,Aspergillus lentulus [4],3.5 µg/mL
same,MIC,Aspergillus lentulus [5],7.5 µg/mL
same,MIC,Aspergillus lentulus [6],3.5 µg/mL
same,MIC,Aspergillus lentulus [7],4 µg/mL
same,MIC,Aspergillus lentulus [8],3 µg/mL
same,MIC,Aspergillus lentulus [9],5.33 µg/mL
same,MIC,Aspergillus lentulus [10],4 µg/mL
same,MIC,Aspergillus lentulus [11],5.33 µg/mL
same,MIC,Aspergillus lentulus [12],5.33 µg/mL
same,MIC,Aspergillus lentulus [13],5.33 µg/mL
same,MIC,Aspergillus lentulus [14],5 µg/mL
same,MIC,[15],0.83 µg/mL
same,MIC,Neosartorya hiratsukae [16],0.5 µg/mL
same,MIC,Neosartorya hiratsukae [17],0.375 µg/mL
same,MIC,Neosartorya hiratsukae [18],1.66 µg/mL
same,MIC,Neosartorya hiratsukae [19],1 µg/mL
same,MIC,Neosartorya hiratsukae [20],1.25 µg/mL
same,MIC,[21],3.33 µg/mL
same,MIC,[22],3 µg/mL
same,MIC,[23],3.33 µg/mL
same,MIC,[24],6.66 µg/mL
same,MIC,Aspergillus viridinutans [25],4 µg/mL
same,MIC,Aspergillus viridinutans [26],4 µg/mL
same,MIC,Aspergillus fumigatus,0.25 µg/mL
same,MIC,[27],6.66 µg/mL
same,MIC,[28],5.6 µg/mL
